{"data": "Measured values pooled from the literature", "SLC6A3": "Sodium-dependent dopamine transporter (SLC6A3, Homo sapiens, UniProt Q01959)", "CA12": "Carbonic anhydrase 12 (CA12, Homo sapiens, UniProt O43570)", "note": "Compare with care: the assays were run in different laboratories. pKi: −log10 of the molar value."}
{"Structure (SMILES)": "CCCCC1CNC2CCc3ccc(OC)cc3C12 (racemic)", "target": "SLC6A3", "test": "ligand displacement, radioligand", "pKi": "< 5.00"}
{"Structure (SMILES)": "COC(=O)[C@H]1[C@@H](c2ccc(Cl)cc2)C[C@@H]2CC[C@H]1N2CCCCCCCCCc1c2ccccc2cc2ccccc12", "target": "SLC6A3", "test": "ligand displacement, radioligand", "setting": "pH 7.4", "pKi": 7.62}
{"Structure (SMILES)": "CCOP1(=O)CC=Cc2cc(N)ccc2O1 (stereo not drawn)", "target": "CA12", "test": "enzyme activity, inhibitor, stopped-flow", "pKi": 7.78}
{"Structure (SMILES)": "Cc1c(Cl)c(=O)oc2cc(OCCCC[Se]C#N)ccc12", "target": "CA12", "test": "enzyme activity, inhibitor, stopped-flow", "pKi": 7.15}
{"Structure (SMILES)": "COC(=O)[C@H]1[C@@H](c2ccc(Cl)c(Cl)c2)C[C@@H]2CC[C@H]1N2CCCOCc1ccc2cc3ccccc3cc2c1", "target": "SLC6A3", "test": "ligand displacement, radioligand", "setting": "pH 7.4, cell membranes", "pKi": 6.69}
{"Structure (SMILES)": "COc1ccc(NC(=O)Nc2ccc3c(c2)C=CCP(=O)(O)O3)cc1", "target": "CA12", "test": "enzyme activity, inhibitor, stopped-flow", "pKi": "< 5.00"}
{"Structure (SMILES)": "COc1cc2c(cc1OC)CN(CCc1ccc(NC(=O)c3cccc4c(=O)c5cccc(OC)c5[nH]c34)cc1)CC2", "target": "D(3) dopamine receptor (DRD3, Homo sapiens, UniProt P35462)", "test": "cell-free assay", "pKi": 7.11}
{"Structure (SMILES)": "O=C(Nc1ccc2c(c1)C=CCP(=O)(O)O2)c1ccc(I)cc1", "target": "CA12", "test": "enzyme activity, inhibitor, stopped-flow", "pKi": 7.24}
{"Structure (SMILES)": "Cc1cc(=O)oc2cc(OCCCC[Se]C#N)ccc12", "target": "CA12", "test": "enzyme activity, inhibitor, stopped-flow", "pKi": 7.29}
